Assays:
[1] = system: Human immunodeficiency virus 1; assay: Antiviral activity against HIV1 bearing protease gene with B26 mutation infected in human MT4 cells after 5 days by MTT assay; type: functional, organism-based; settings: Human immunodeficiency virus 1, MT4, 120 h
[2] = system: Human immunodeficiency virus 1; assay: Antiviral activity against HIV1 bearing protease gene with A17 mutation infected in human MT4 cells after 5 days by MTT assay; type: functional, organism-based; settings: Human immunodeficiency virus 1, MT4, 120 h
Outline: (§1)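 HIV-1 A17 mutant clone carrying protease mutations L10F, V32I, M46I, I47V, Q58E and I84V, generated by in vitro serial passage under LPV/RTV. EC50 was determined in MT-4 cells. Wild-type reference strain was HIV-1 pNL4-3.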

[3] = system: Human immunodeficiency virus 1; assay: Antiviral activity against HIV1 bearing protease gene with P25 mutation infected in human MT4 cells after 5 days by MTT assay; type: functional, organism-based; settings: Human immunodeficiency virus 1, MT4, 120 h
[4] = system: Human immunodeficiency virus 1; assay: Antiviral activity against wild-type HIV1 pNL4-3 infected in human MT4 cells after 5 days by MTT assay in presence of 50% human serum; type: functional, organism-based; settings: Human immunodeficiency virus 1, MT4, 120 h
[5] = system: Human immunodeficiency virus 1; assay: Fold resistance, ratio of EC50 for HIV1 bearing protease gene with A17 mutation to EC50 for wild-type HIV1 pNL4-3; type: functional; outline: as §1
[6] = system: Human immunodeficiency virus 1; assay: Antiviral activity against wild-type HIV1 pNL4-3 infected in human MT4 cells after 5 days by MTT assay; type: functional, organism-based; settings: Human immunodeficiency virus 1, MT4, 120 h
Rattus norvegicus = assay: Toxicity in Gunn rat assessed as unconjugated-bilirubin level at 250 mg/kg coadministered with ritonavir measured on day 1; type: organism-based; set-up: dose 250 mg/kg; settings: in vivo
Outline: (§2)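 Gunn rats (n = 8-10 per arm) dosed orally with compound in 5% ethanol/95% propylene glycol with p-toluenesulfonic acid, together with 50 mg/kg RTV. Plasma was sampled 4 h after the first and second doses. Drug was measured by HPLC and bilirubin […]. Change in bilirubin (mg/dL) reported as mean with SD.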

Serum = assay: Drug level in Gunn rat serum at 250 mg/kg coadministered with ritonavir measured on day 1; type: ADME, organism-based; set-up: dose 250 mg/kg; settings: in vivo; outline: as §2
[7] = Clearance in Sprague-Dawley rat at 5 mg/kg, iv; type: ADME, organism-based; set-up: dose 5 mg/kg, route intravenous; settings: in vivo
Outline: (§3)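 Male Sprague-Dawley-derived rats (n = 3) dosed iv or by oral gavage with 5 mg/mL solutions in 5% dextrose containing 20% ethanol, 30% propylene glycol and methanesulfonic acid equivalents. Plasma was sampled at 10 time points over 8 h, extracted into ethyl acetate/hexane and analysed by reversed-phase HPLC with internal standard. AUC in µg·h/mL.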

[8] = AUC in Sprague-Dawley rat at 5 mg/kg, po; type: ADME, organism-based; set-up: dose 5 mg/kg, route oral; settings: plasma; outline: as §3
[9] = Oral bioavailability in Sprague-Dawley rat at 5 mg/kg; type: ADME, organism-based; settings: in vivo; outline: as §3
[10] = Half life in Sprague-Dawley rat at 5 mg/kg, iv; type: ADME, organism-based; set-up: dose 5 mg/kg, route intravenous; settings: in vivo; outline: as §3
[11] = AUC in Sprague-Dawley rat at 5 mg/kg, po in presence of ritonavir; type: ADME, organism-based; set-up: dose 5 mg/kg, route oral; settings: plasma; outline: as §3

SMILES	EC50 [1] [nM]	EC50 [2] [nM]	EC50 [3] [nM]	EC50 [4] [nM]	Ratio EC50 [5]	EC50 [6] [nM]	Activity (Rattus norvegicus) [mg/dL]	Drug uptake (Serum) [µg/mL]	clearance [7] [mL/min/kg]	AUC [8] [ng·h/mL]	bioavailability [9] [%]	half-life [10] [min]	AUC [11] [ng·h/mL]
CC(C)CN(C[C@@H](O)[C@H](Cc1ccccc1)NC(=O)O[C@H]1CO[C@H]2OCC[C@H]21)S(=O)(=O)c1ccc(N)cc1	587	338	515										
COC(=O)N[C@H](C(=O)N[C@H](Cc1ccc(-c2ccccn2)cc1)C[C@H](O)[C@H](Cc1ccccc1)NC(=O)[C@@H](N1CCN(Cc2cccc(C(C)(C)C)n2)C1=O)C(C)(C)C)C(C)(C)C		151		311	10	15							
COC(=O)N[C@H](C(=O)NN(Cc1ccccc1)C[C@H](O)[C@H](Cc1ccccc1)NC(=O)[C@@H](N1CCN(Cc2cccc(C)n2)C1=O)C(C)(C)C)C(C)(C)C							0.429	13.28					
COC(=O)N[C@H](C(=O)N[C@@H](Cc1ccc(-c2ccccn2)cc1)C[C@H](O)[C@H](Cc1ccccc1)NC(=O)[C@@H](N1CCN(Cc2csc(-c3cccnc3)n2)C1=O)C(C)(C)C)C(C)(C)C				26	1	8			34.2	20	0.8	42	120
COC(=O)N[C@H](C(=O)N[C@@H](Cc1ccccc1)C[C@H](O)[C@H](Cc1ccccc1)NC(=O)[C@@H](N1CCN(Cc2cccc(C)n2)C1=O)C(C)(C)C)C(C)(C)C		88		179	7	13	0.195	18.68					
COC(=O)N[C@H](C(=O)N[C@@H](Cc1ccc(-c2ccccn2)cc1)C[C@H](O)[C@H](Cc1ccccc1)NC(=O)[C@@H](N1CCN(Cc2nc3ccccc3n2C)C1=O)C(C)(C)C)C(C)(C)C		32		346	<1	140							
COC(=O)N[C@H](C(=O)N[C@@H](Cc1ccc(-c2ccccn2)cc1)C[C@H](O)[C@H](Cc1ccccc1)NC(=O)[C@@H](N1CCN(Cc2ccccc2N)C1=O)C(C)(C)C)C(C)(C)C		21		20	5	4			33.2	80	2.9	72	1250
COC(=O)N[C@H](C(=O)N[C@H](Cc1ccc(-c2ccccn2)cc1)C[C@H](O)[C@H](Cc1ccccc1)NC(=O)[C@@H](N1CCN(Cc2csc(C)n2)C1=O)C(C)(C)C)C(C)(C)C		12		15	4	3			31	160	5.9	24	1980
COC(=O)N[C@H](C(=O)N[C@@H](Cc1ccc(-c2ccccn2)cc1)[C@@H](O)C[C@H](Cc1ccccc1)NC(=O)[C@@H](N1CCN(Cc2csc(-c3cccnc3)n2)C1=O)C(C)(C)C)C(C)(C)C		1		18	<1	2			46.7	30	1.6	48	260
COC(=O)N[C@H](C(=O)N[C@@H](Cc1ccc(-c2ccccn2)cc1)C[C@H](O)[C@H](Cc1ccccc1)NC(=O)[C@@H](N1CCN(Cc2cccc(C)c2)C1=O)C(C)(C)C)C(C)(C)C		41		25	8	5			29.3	20	0.8	84	2700
COC(=O)N[C@H](C(=O)N[C@@H](Cc1ccc(-c2ccccn2)cc1)[C@@H](O)C[C@H](Cc1ccccc1)NC(=O)[C@@H](N1CCN(Cc2ccnc3ccccc23)C1=O)C(C)(C)C)C(C)(C)C		1		15	<1	2			33.3	50	1.1	24	3300
COC(=O)N[C@H](C(=O)N[C@@H](Cc1ccc(-c2ccccn2)cc1)C[C@H](O)[C@H](Cc1ccccc1)NC(=O)[C@@H](N1CCN(Cc2ccccc2OC)C1=O)C(C)(C)C)C(C)(C)C		49		17	12	4			36	70	3.1	72	9380
COC(=O)N[C@H](C(=O)N[C@H](Cc1ccc(-c2ccccn2)cc1)C[C@H](O)[C@H](Cc1ccccc1)NC(=O)[C@@H](N1CCN(Cc2ccnc3ccccc23)C1=O)C(C)(C)C)C(C)(C)C		8		21	2	5			41.7		0	36	9200
COC(=O)N[C@H](C(=O)N[C@@H](Cc1ccc(-c2ccccn2)cc1)C[C@H](O)[C@H](Cc1ccccc1)NC(=O)[C@@H](N1CCN(Cc2ccnc3ccccc23)C1=O)C(C)(C)C)C(C)(C)C		2		19	<1	4			30	20	0.6	66	2860
COC(=O)N[C@H](C(=O)N[C@@H](Cc1ccc(-c2ccccn2)cc1)[C@@H](O)C[C@H](Cc1ccccc1)NC(=O)[C@@H](N1CCN(Cc2cccc(C(C)(C)O)n2)C1=O)C(C)(C)C)C(C)(C)C		2		19	<1	4			16.7	880	17	54	1820
COC(=O)N[C@H](C(=O)N[C@@H](Cc1ccc(-c2ccccn2)cc1)[C@@H](O)C[C@H](Cc1ccccc1)NC(=O)[C@@H](N1CCN(Cc2csc(C)n2)C1=O)C(C)(C)C)C(C)(C)C		2		34	<1	3			31.7	320	11.2	30	8400
COC(=O)N[C@H](C(=O)N[C@H](Cc1ccc(-c2ccccn2)cc1)C[C@H](O)[C@H](Cc1ccccc1)NC(=O)[C@@H](N1CCN(Cc2cccc(C(C)C)n2)C1=O)C(C)(C)C)C(C)(C)C		66		105	4	15							
COC(=O)N[C@H](C(=O)N[C@@H](Cc1ccc(-c2ccccn2)cc1)C[C@H](O)[C@H](Cc1ccccc1)NC(=O)[C@@H](N1CCN(Cc2cccc(C)n2)C1=O)C(C)(C)C)C(C)(C)C		15		62	1	13	0.233	5.83					
COC(=O)N[C@H](C(=O)N[C@@H](Cc1ccc(-c2ccccn2)cc1)C[C@H](O)[C@H](Cc1ccccc1)NC(=O)[C@@H](N1CCN(Cc2cccc(C(C)(C)O)n2)C1=O)C(C)(C)C)C(C)(C)C		4		53		6			23.3	200	5.7	60	830
COC(=O)N[C@H](C(=O)N[C@H](Cc1ccc(-c2ccccn2)cc1)C[C@H](O)[C@H](Cc1ccccc1)NC(=O)[C@@H](N1CCN(Cc2nc3ccccc3n2C)C1=O)C(C)(C)C)C(C)(C)C		20		33	7	3			54		0.1	42	1170
COC(=O)N[C@H](C(=O)N[C@@H](Cc1ccccc1)[C@@H](O)CN(Cc1ccc(-c2ccccn2)cc1)NC(=O)[C@@H](NC(=O)OC)C(C)(C)C)C(C)(C)C [ATAZANAVIR]	74	250	298			3							
Cc1cccc(C)c1OCC(=O)N[C@@H](Cc1ccccc1)[C@@H](O)C[C@H](Cc1ccccc1)NC(=O)[C@H](C(C)C)N1CCCNC1=O [LOPINAVIR]	3790	1060	> 10000	152	59								

Reference: ChEMBL document CHEMBL1153436, “2-Pyridyl P1'-substituted symmetry-based human immunodeficiency virus protease inhibitors (A-792611 and A-790742) with potential for convenient dosing and reduced side effects” (J Med Chem, 2009)
